17 compounds from PubChem BioAssay can be followed below.

Activity calls are given as the source filed them.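 How the source made its calls: active means current rise at least 3 SD above the untreated control mean in each of two repeat wells; inactive means the rest.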

Sequence of Potassium voltage-gated channel subfamily KQT member 1 (Homo sapiens) (P51787 whole entry, looked up): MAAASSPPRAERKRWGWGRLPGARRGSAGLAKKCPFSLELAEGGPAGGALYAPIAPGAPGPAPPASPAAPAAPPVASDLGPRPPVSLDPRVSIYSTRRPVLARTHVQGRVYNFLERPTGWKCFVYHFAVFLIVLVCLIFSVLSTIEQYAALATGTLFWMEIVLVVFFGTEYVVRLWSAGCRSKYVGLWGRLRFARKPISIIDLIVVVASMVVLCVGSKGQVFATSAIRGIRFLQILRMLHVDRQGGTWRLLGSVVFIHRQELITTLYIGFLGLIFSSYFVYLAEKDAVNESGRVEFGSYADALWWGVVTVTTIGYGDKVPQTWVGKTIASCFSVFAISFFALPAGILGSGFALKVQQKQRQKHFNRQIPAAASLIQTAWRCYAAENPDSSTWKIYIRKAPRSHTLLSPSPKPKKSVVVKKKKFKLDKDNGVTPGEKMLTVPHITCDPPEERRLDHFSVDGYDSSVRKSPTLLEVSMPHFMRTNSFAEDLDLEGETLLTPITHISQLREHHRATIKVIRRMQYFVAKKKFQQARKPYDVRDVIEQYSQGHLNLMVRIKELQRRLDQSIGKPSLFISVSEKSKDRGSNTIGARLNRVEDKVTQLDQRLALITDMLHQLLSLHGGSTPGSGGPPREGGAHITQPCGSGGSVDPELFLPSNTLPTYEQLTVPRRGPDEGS

The assay concerns the target Potassium voltage-gated channel subfamily KQT member 1 (Homo sapiens) (UniProt P51787). The experiment in a line: KCNQ1 channel current potentiators, confirmation, orthogonal assay for KCNQ1 potentiator project, IonWorks patch clamp, KCNQ1-CHO cells (AID 493184).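 On current potentiation: percent change of the same well's current before compound addition so 0% = no change.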 The settings on record: automated patch clamp current, at 10 µM; active compounds read high. The procedure, abridged: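 Probe or stimulus: depolarizing pulse to +40 mV from -90 mV; Material: CHO cells carrying KCNQ1; Compound: one dose, 10 µM final; Signal: automated voltage clamp, amphotericin B perforated patch; Read-out basis: percent current increase versus pre-compound level; Buffer or medium: pH 7.4 external bath; Replication: duplicates.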
On the technique in general: The patch-clamp technique gives a direct electrical read-out from membranes.
With `CCOC(=O)C1CCN(C(=O)COC(=O)c2cc(-c3cccs3)nn2-c2ccccc2)CC1`, the result was inactive.

Regarding `Cc1ccc(/C=C2\SC(=S)N(NS(=O)(=O)c3ccc(C)cc3)C2=O)cc1`, the current potentiation was 21.1% (active). In the case of `CCOc1cc(S(=O)(=O)Nc2ccc(Cl)cn2)ccc1Cl`, the outcome was inactive.

On to `Cc1ccc(Nc2c(-c3ccc(C)o3)nc3cnccn23)cc1`, for which the result was inactive. In the case of `O=[N+]([O-])c1ccc(C(O)C(CO)NC(=S)Nc2ccccc2)cc1` (configuration not stated), the result was inactive.

Consider `COCC(=O)Nc1nnc(SCC(=O)N2C(C)CCCC2C)s1` (configuration not stated), for which the outcome was inactive. Take `CCc1ccc(C2c3[nH]c4ccccc4c3CCN2C(=O)CN2CCN(CC)CC2)cc1` (configuration not stated): the result was inactive. For `COc1ccc(/C=C(\NC(=O)c2cccs2)C(=O)N2CCOCC2)cc1OC`, the result was inactive. In the case of `Cc1cc(OC(=O)c2cc(Cl)ccc2Cl)c([N+](=O)[O-])c(=O)[nH]1`, the result was inactive.

As for `CC(=O)c1ccc(NC(=S)NC(=O)c2c(Cl)c(C)nn2C)cc1`, the result was inactive. Same read-out and setting: the result for `S=c1[nH]nc(-c2ccccc2)n1/N=C/c1ccc(-c2ccccc2Cl)o1` reads “inactive”; that for `CN(C(=S)NC(=O)c1ccccc1Br)C1CCCCC1`, “inactive”. On to `COc1cccc(CN2CCN(Cc3cc4ccccc4[nH]3)CC2CCO)c1` (configuration not stated), for which the outcome was inactive. On to `CC(C)COc1ccc(-c2nn(-c3ccccc3)cc2/C=C2/SC(=S)N(CC(=O)O)C2=O)cc1`, for which the result was inactive. As to `CN(C(=S)NC(=O)c1ccc(F)cc1)C1CCCCC1`, the result was inactive. On the same count and under the same terms, for `CC(C)COc1ccc(-c2nn(-c3ccccc3)cc2C(=O)Nc2nccs2)cc1` the value was “inactive”; for `Cc1ccc(NC(=O)Cn2nc(C)c3ccccc3c2=O)c(C)c1`, “inactive”.
